The values below come from PubChem BioAssay.

A short description of assay [1]: hit retest on RPL19A-GFP reporter strain – cell-based, S. cerevisiae, flow cytometry, cherry picks, mother/daughter gates, confirmation (AID 2270;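 active means GFP response below 50% of the DMSO control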). The conditions noted are these: 3 h, at 10 µM, stronger effect = lower value, 100 = same GFP as DMSO wells. A general note: A flow cytometer gives signals particle by particle.
The nature of assay [2]: yeast TOR pathway reporter LAP4-GFP change – cell-based, cherry picks, flow cytometry, mother/daughter gates, confirmation (AID 2271;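 active means GFP response above 150% of the DMSO control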;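 further: ratio of sample to DMSO plate mean so 100% equals DMSO level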). The conditions noted are these: S. cerevisiae LAP4-GFP strain, 3 h, at 10 µM, stronger effect = higher value, 100 means same as DMSO control. The method, boiled down: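 Test system: GFP-fusion yeast strain. Medium: synthetic complete (SC) yeast growth medium. Timing: 3 h treatment at 30 °C with rotation. Measured by: GFP by flow cytometry. Control set: positive rapamycin (400 ng/mL), negative DMSO.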

Assay [3] can be described thus: TOR pathway reporter MEP2-GFP, retest of hits – S. cerevisiae, flow cytometry GFP, cherry picks, confirmation (AID 2272;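 active means GFP response above 150% of the DMSO control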;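 further: ratio of well signal to plate DMSO mean so 100% equals DMSO level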). The conditions noted are these: S. cerevisiae MEP2-GFP strain, 3 h, at 10 µM, stronger effect = higher value.
The nature of assay [4]: yeast AGP1-GFP fluorescence change, single-dose – cell-based, flow cytometry, S. cerevisiae, cherry picks, confirmation (AID 2273).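 Further: median GFP channel fluorescence over the whole cell population gate.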 To be noted: S. cerevisiae AGP1-GFP strain, 3 h, at 10 µM.
The nature of assay [5]: TOR pathway CIT2 reporter hit retest – S. cerevisiae, GFP fusion, cherry picks, mother/daughter gates, confirmation (AID 2274). To be noted: S. cerevisiae CIT2-GFP strain, flow cytometry, 3 h, at 10 µM, stronger effect = higher value.
[6] abbreviates: measured here: daughter cell gate.
Setting [7] is: measured here: mother cell gate.
Setting [8] is: measured here: daughter cell gate response.
Setting [9] is: measured here: mother cell gate response.

The source made the active and inactive calls.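 How the source made its calls, unless noted: active means GFP response above 150% of the DMSO level; inconclusive means fewer than 70 events counted for a yeast strain; inactive means the rest.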

Consider `Cc1cccc(CN2CCSc3sccc3C2=O)c1`, for which the GFP response vs DMSO in assay [1] is 96.8% (inactive); in assay [1] (setting [6]), 95.7%; in assay [1] (setting [7]), 96.5%; in assay [3] it was 131% (inactive). In addition, the GFP response relative to DMSO in assay [2] is 125% (inactive); in assay [2] (setting [8]) it was 127%; in assay [2] (setting [9]) it was 126%. Moreover, the GFP response, % of DMSO was 98.2% (inactive) in assay [4], 112% (inactive) in assay [5], 114% in assay [5] (setting [6]) and 109% in assay [5] (setting [7]).

For `Cc1cc(C)c2sc(NC(=O)C3=COCCO3)nc2c1`, the GFP response vs DMSO was 95.8% (inactive) in assay [1], 95.5% in assay [1] (setting [6]), 97.9% in assay [1] (setting [7]) and 99.5% (inactive) in assay [3]. In addition, the GFP response relative to DMSO was 94.2% (inactive) in assay [2], 95% in assay [2] (setting [8]) and 96.5% in assay [2] (setting [9]). Moreover, the GFP response, % of DMSO in assay [4] was 92.5% (inactive); in assay [5] it was 102% (inactive); in assay [5] (setting [6]), 104%; in assay [5] (setting [7]) it was 101%.

As for `O=C(CSc1cccc[n+]1[O-])CSc1cccc[n+]1[O-]`, the GFP response vs DMSO in assay [1] was 97.8% (inactive); in assay [1] (setting [6]) it was 101%; in assay [1] (setting [7]), 95%; in assay [3] it was 103% (inactive). The GFP response relative to DMSO in assay [2] was 119% (inactive); in assay [2] (setting [8]) it was 116%; in assay [2] (setting [9]), 120%. Also, the GFP response, % of DMSO in assay [4] was 103% (inactive); in assay [5] it was 97.2% (inactive); in assay [5] (setting [6]) it was 101%; in assay [5] (setting [7]), 98.2%.

Turning to `CC1CN(c2nnnn2-c2ccccc2)CC(C)O1` (stereo unspecified), the GFP response vs DMSO in assay [1] was 99% (inactive); in assay [1] (setting [6]), 99.1%; in assay [1] (setting [7]), 99.8%; in assay [3], 96.2% (inactive). The GFP response relative to DMSO in assay [2] is 102% (inactive); in assay [2] (setting [8]), 101%; in assay [2] (setting [9]), 100%. In addition, the GFP response, % of DMSO in assay [4] was 100% (inactive); in assay [5], 101% (inactive); in assay [5] (setting [6]) it was 103%; in assay [5] (setting [7]), 99.7%.

Consider `COc1ccc(C(=O)NC(=S)NNC(=O)c2cnccn2)cc1`, for which the GFP response vs DMSO was 99.3% (inactive) in assay [1], 91.3% in assay [1] (setting [6]), 96% in assay [1] (setting [7]) and 114% (inactive) in assay [3]. Also, the values for the GFP response relative to DMSO in assay [2], in assay [2] (setting [8]) and in assay [2] (setting [9]) were 285% (active), 176% and 262%, respectively. Further, the GFP response, % of DMSO was 95.2% (inactive) in assay [4], 104% (inactive) in assay [5], 96.4% in assay [5] (setting [6]) and 93.3% in assay [5] (setting [7]).

On to `COc1ccc(NC(=O)C2CCN(S(=O)(=O)c3ccc(OC)c(OC)c3)CC2)c(OC)c1`, for which the GFP response vs DMSO in assay [1] was 90.6% (inactive); in assay [1] (setting [6]), 92%; in assay [1] (setting [7]) it was 89%; in assay [3], 107% (inactive). Also, the GFP response relative to DMSO in assay [2] was 99.5% (inactive); in assay [2] (setting [8]) it was 99.1%; in assay [2] (setting [9]), 102%. The GFP response, % of DMSO in assay [4] was 100% (inactive); in assay [5] it was 103% (inactive); in assay [5] (setting [6]) it was 97.4%; in assay [5] (setting [7]), 105%.

In the case of `CC(C)C(=O)NC(c1cccs1)c1cc([N+](=O)[O-])c2cccnc2c1O` (stereo unspecified), the GFP response vs DMSO in assay [1] is 95.8% (inactive); in assay [1] (setting [6]) it was 95.2%; in assay [1] (setting [7]) it was 95.8%; in assay [3], 94.7% (inactive). Moreover, the GFP response relative to DMSO is 101% (inactive) in assay [2], 99.1% in assay [2] (setting [8]) and 99.4% in assay [2] (setting [9]). Moreover, the GFP response, % of DMSO in assay [4] was 101% (inactive); in assay [5] it was 98.8% (inactive); in assay [5] (setting [6]), 101%; in assay [5] (setting [7]) it was 99.3%.

As for `COc1cccc2c1Oc1ncccc1N(C(=O)CCC(=O)NCc1ccccc1Cl)C2`, the GFP response vs DMSO in assay [1] is 95.6% (inactive); in assay [1] (setting [6]), 97.9%; in assay [1] (setting [7]) it was 95.8%; in assay [3], 99% (inactive). The values for the GFP response relative to DMSO in assay [2], in assay [2] (setting [8]) and in assay [2] (setting [9]) were 97% (inactive), 97.5% and 96.2%, respectively. Further, the GFP response, % of DMSO in assay [4] is 99.6% (inactive); in assay [5], 103% (inactive); in assay [5] (setting [6]), 103%; in assay [5] (setting [7]) it was 103%.

As for `C/C(=N\NC(=O)Cc1ccc([N+](=O)[O-])cc1)c1cccnc1`, the GFP response vs DMSO is 97.8% (inactive) in assay [1], 99.3% in assay [1] (setting [6]), 97.7% in assay [1] (setting [7]) and 96.8% (inactive) in assay [3]. In addition, the GFP response relative to DMSO is 98.2% (inactive) in assay [2], 97.5% in assay [2] (setting [8]) and 97.3% in assay [2] (setting [9]). Moreover, the GFP response, % of DMSO is 98.4% (inactive) in assay [4], 102% (inactive) in assay [5], 103% in assay [5] (setting [6]) and 102% in assay [5] (setting [7]).

`Cc1cc(NCCN2CCOCC2)n2ncc(-c3ccccc3)c2n1`: the GFP response vs DMSO in assay [1] is 99.6% (inactive); in assay [1] (setting [6]) it was 99.8%; in assay [1] (setting [7]) it was 99.4%; in assay [3] it was 103% (inactive). Also, the values for the GFP response relative to DMSO in assay [2], in assay [2] (setting [8]) and in assay [2] (setting [9]) were 107% (inactive), 110% and 107%, respectively. The GFP response, % of DMSO in assay [4] was 89.3% (inactive); in assay [5], 103% (inactive); in assay [5] (setting [6]), 99.3%; in assay [5] (setting [7]), 104%.

Regarding `CN1CCN(CCCCOc2ccccc2C=O)CC1`, the GFP response vs DMSO in assay [1] is 99.5% (inactive); in assay [1] (setting [6]), 97.8%; in assay [1] (setting [7]), 101%; in assay [3] it was 104% (inactive). The GFP response relative to DMSO in assay [2] is 97.4% (inactive); in assay [2] (setting [8]), 97.2%; in assay [2] (setting [9]), 99.3%. Moreover, the GFP response, % of DMSO in assay [4] was 102% (inactive); in assay [5], 97.8% (inactive); in assay [5] (setting [6]) it was 94.8%; in assay [5] (setting [7]) it was 98.7%.
